Assay results of several laboratories.
Lines come from different studies, so protocols differ.
Target: Calcium/calmodulin-dependent protein kinase kinase 2 (CAMKK2, Homo sapiens, UniProt Q96RR4)

N[C@H]1CCN(c2nccc(-c3cnn4ncccc34)n2)C1
remaining binding (binding; 1 µM): 100%

COc1cnc(Nc2cccc(S(N)(=O)=O)c2)nc1N1CCN(c2ccccc2)CC1
remaining binding (binding, competition with immobilised ligand; 1 µM): 92%

CN(C)c1ncc(F)c(-c2cnn3ncccc23)n1
remaining binding (binding; 1 µM): 86%

N#Cc1ccc(Nc2ccc3[nH]c(=O)[nH]c3c2)c(Cl)c1
remaining binding (cell-free assay, competition with immobilised ligand; 1 µM): 91%

C=CC(=O)N1CCC(C(=O)NCC(=O)N2CCN(c3nc(-c4cnc(N)nc4C(F)F)nc(N4CCOCC4)n3)CC2)CC1
remaining binding (binding, competition with immobilised ligand; 1 µM): 95%

CC1=C(C#N)C(c2ccc3c(c2)c(NC(=O)c2ccccc2C)nn3C)C(C#N)=C(C)N1
remaining binding (cell-free assay, competition with immobilised ligand; 1 µM): 100%

Cc1cnc(Nc2ccc(C(=O)N3CCC(N4CCCC4)CC3)cc2)nc1-c1cc2ccccc2s1
remaining binding (binding, competition with immobilised ligand; 1 µM): 81%

CN(c1nccc(-c2cnn3ncccc23)n1)C1CC1
remaining binding (binding; 1 µM): 100%

O=C(Nc1c[nH]nc1C(=O)NC1CCNCC1)c1cc(F)cc(F)c1
remaining binding (binding, competition with immobilised ligand; 1 µM): 91%

CN(C)c1nccc(-c2cnn3ncccc23)n1
remaining binding (binding; 1 µM): 82%

COc1cnc(Nc2cccc(S(N)(=O)=O)c2)nc1N1CCN(c2ccccc2)C(=O)C1
remaining binding (binding, competition with immobilised ligand; 1 µM): 100%

Cc1cc(NC(=O)c2cccc(S(F)(F)(F)(F)F)c2)cc(-n2ccn3nc(-c4cccnc4)cc23)c1
remaining binding (cell-free assay, competition with immobilised ligand; 1 µM): 99.6%

FC(F)(F)Oc1cccc(-c2cnc3ccc(-c4ccncc4)nn23)c1
remaining binding (cell-free assay, competition with immobilised ligand; 5 µM): 55%

C[C@@H](c1cccc(C#N)c1)n1cc(Cl)cc(C(N)=O)c1=N
remaining binding (cell-free assay, competition with immobilised ligand; 1 µM): 100%

C[C@H]1CCN(c2nccc(-c3cnn4ncccc34)n2)C1
remaining binding (binding; 1 µM): 74%

O=C(NCCCN1CCOCC1)c1ccc(Nc2nccc(-c3cc4ccccc4s3)n2)cc1
remaining binding (binding, competition with immobilised ligand; 1 µM): 81%

CCC(=N\O)/C(C)=C/c1ccc(F)cc1
remaining binding (cell-free assay, competition with immobilised ligand; 1 µM): 98%

Nc1ncc2c(n1)-c1c([nH]c3ccc(C#CC4CC4)cc13)CCCC2
remaining binding (binding, competition with immobilised ligand; 1 µM): 94%

CO[C@H]1CC[C@H](CNc2ccc(S(=O)(=O)NC(=O)c3ccc(N4CCN(CC5=C(c6ccc(Cl)cc6)CC(C)(C)CC5)CC4)cc3Oc3cnc4[nH]ccc4c3)cc2[N+](=O)[O-])CC1
remaining binding (cell-free assay, competition with immobilised ligand; 1 µM): 81%

CN(CCCC(F)(F)F)c1nccc(-c2cnn3ncccc23)n1
remaining binding (binding; 1 µM): 100%
